Screening data from PubChem.
ROMK mod: modulators of human ROMK potassium channel. P48048. Tet-inducible ROMK, thallium flux fluorescence; actives lie on both sides. B-score at 10 µM. 2% of 130,000 active;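 active = signal ratio slope over the read window, or its plate-corrected B-score, at least 3 SD from the plate mean, either direction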;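 also: B-score of the F/F0 ratio slope over 7 to 12 s after thallium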
Ins promoter up: MIN6 insulin promoter up-regulation; MIN6 insulin promoter-GFP reporter, high-content imaging; stronger effect = higher value; z-score at 5 µM; 0.3% of 190,000 active; AID 1625;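 active = z-score above 3 at 5 µM with at least 500 cells counted in the well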
SDO1 yeast rescue: compounds rescuing growth of sdo1-depleted yeast, bone marrow failure model; S. cerevisiae sdo1-depleted JHY4D growth rescue, OD600 30 h; stronger effect = higher value; pdr5 snq2 efflux-pump mutant strain; AID 817; 0.21% of 140,000 active; z-score at 10 µM;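 active = z-score above 3 at both the 24 hr and the 30 hr optical density reads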;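 also: z-score against mean and SD of all compound wells on the same plate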
ABCB1 inh: inhibitors of human ABCB1 transporter, ABCG2 counter-screen; 0.067% of 190,000 active; AID 1326; CCRF-Adr cells, JC-1 efflux, flow cytometry; inhibition, % at 6.6 µM; P08183; in the data active = inhibition above about 40%;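 also: 0% = vehicle and 100% = reference inhibitor; higher value means more JC-1 retained so stronger ABCB1 efflux block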
ABCG2 block: blocks JC-1 efflux by human ABCG2 transporter; Q9UNQ0; IgMXP3 cells, flow cytometry; inhibition, % at 6.6 µM; 0.1% of 190,000 active; AID 1325;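 active = inhibition above 80%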;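 also: 0% = DMSO and 100% = nicardipine control wells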
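Read-out basis: Efflux inhibition in percent versus controls | Test system: ABCG2 IgMXP3 and barcoded ABCB1 CCRF-Adr cell mix | Quantity: 3 million cells/mL in well | Schedule: 10 min at 25 °C | Control set: Nicardipine as high control, DMSO as low control | Reagent: JC-1 as fluorescent efflux pump substrate | Signal: Flow cytometry of retained JC-1 fluorescence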
Autophagy mod: alters autophagy in cells; MEF GFP-LC3 puncta imaging; test concentration mostly 10 µM; 0.98% of 190,000 active; calls only at 10 µM (by protocol); AID 463193;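 active = percentage of spot-positive cells more than 3 SD above its plate mean, without a fluorescence outlier flag or 80% toxicity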;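 also: spot-positive cell cutoff set from DMSO-treated cells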
Starred values were filed as active, the others as inactive; i = inactive; · = not tested or not shown; + = active, no number. The list is not random: actives were taken first. Their share in the collection is about 2.3%.

SMILES	ROMK mod	Ins promoter up	SDO1 yeast rescue	ABCB1 inh	ABCG2 block	Autophagy mod
COc1ccc2oc(=N)c(C(=O)Nc3ccccc3)cc2c1	·	0.5	1.3	0	2	i
COc1ccc(C(=O)NCCCc2nc3ccccc3n2Cc2ccccc2C)cc1OC	-2.2	-0.56	-0.72	8	8	+
Cc1cc(=O)oc2cc(OCC(=O)NCc3ccccn3)ccc12	·	-0.41	1.4	1	4	i
CCOC(=O)c1sc(=NC(=O)COc2ccc(Cl)cc2)n(C)c1C	-0.9	-0.78	·	1	11	+
CCCCCCCCn1ccc(=N)cc1	-0.77	0.82	·	·	·	·
Cc1cc(NC(=NC2CC2)c2ccccc2F)n(-c2ccccc2)n1	0.75	-0.04	·	0	1	i
COC(C(=O)Nc1cccc([N+](=O)[O-])c1)c1ccccc1 (stereo not drawn)	1.2	0.11	·	1	24	i
COC(=O)c1ccc(C)c(NS(=O)(=O)c2ccc(OC)cc2)c1	-1.3	-1.5	-0.37	0	0	+
CCN(CC)C(=O)c1cc([N+](=O)[O-])cc2c1-c1ccc([N+](=O)[O-])cc1C2=C(C#N)C#N	·	-1.3	·	·	·	·
Cc1ccc(CNc2nc(N)c([N+](=O)[O-])c(NCCO)n2)cc1	·	-1.1	·	·	·	·
COc1cccc2sc(Nc3nnc(-c4ccccc4Cl)o3)nc12	·	·	-0.06	-1	-3	+
C/C(=N\NC(=O)CCCC(=O)O)c1c(-c2ccccc2)c2cc(Cl)ccc2[nH]c1=O	·	2.1	·	·	·	·
S=C(Nc1ccc2nccnc2c1)N1CCOCC1	-0.27	0.33	·	0	1	i
Cc1nc2c(c3c1[nH]c1ccccc13)C(O)CC(C)(C)C2 (stereo not drawn)	-0.67	-0.87	0.72	0	1	i
Cc1ccsc1C1C(C#N)=C(N)OC2=C1C(=O)CCC2 (stereo not drawn)	0.41	·	·	0	0	+
O=C1C2C3CCC(C3)C2C(=O)N1Cc1ccccc1 (stereo not drawn)	0.56	0.54	0.09	·	2	i
CCOc1ccc(-c2nnc3sc(-c4ccccc4OC)nn23)cc1	3.3*	·	·	·	·	i
Nc1nc(SCc2ccc(Cl)cc2Cl)nc2nc3c(cc12)CCCC3	-0.0066	0.64	-0.86	0	-4	+
CN1CCc2c(sc3c2C(=O)NC(c2ccco2)N3)C1 (stereo not drawn)	-2.3	1.4	-0.6	0	0	i
COC(=O)N/N=C/c1ccc(-c2ccc(C)c(Cl)c2)o1	·	1.1	0.19	0	31	i
CCN(CC)c1ccc2c(c1)OC(N)=C(C#N)C2c1cccnc1 (stereo not drawn)	·	-1.7	-0.24	1	2	+
O=c1cc(CSCc2ccc(Cl)cc2)[nH]c(=O)[nH]1	·	0.01	·	·	·	·
COC(=O)c1ccc(C23CC4(C2)[C@H](CN(CC2CCCCC2)[C@@H]4c2ccccc2)C3c2ccccc2)cc1 (stereo partly drawn)	·	-0.7	·	·	·	·
CC(C)CNC(=O)c1coc(=O)c(Br)c1	0.33	-0.89	0.58	0	1	i
Nn1c(Cc2cccc3ccccc23)nnc1SCc1c(Cl)cccc1Cl	-1.1	-0.22	-0.47	1	2	i
SMILES	ROMK mod	Ins promoter up	SDO1 yeast rescue	ABCB1 inh	ABCG2 block	Autophagy mod
COc1ccc2nc(Nc3nc(CSc4nnnn4-c4ccccc4)cc(=O)[nH]3)nc(C)c2c1	-0.048	-0.43	0.21	0	16	+
NNC(=O)c1sccc1OCc1ccc(Cl)cc1Cl	-1.3	-0.08	·	0	4	i
CC12COC3(C(=O)Nc4ccc(F)cc4)CC1CCC32C (stereo not drawn)	·	·	0.28	0	8	i
Cn1c(C(=O)NCc2cccnc2)cc2sccc21	·	-0.13	-0.26	0	1	i
Cc1ccc(N2C(=O)N(CC(=O)C(C)(C)C)c3ccccc3S2(=O)=O)cc1	0.65	-0.2	·	0	-1	i
Cc1ccc(NC(=O)CCN2C(=O)OC(C)(C)C2(C)O)cc1 (stereo not drawn)	0.22	-0.17	·	0	2	i
Clc1cccc(Sc2ccc(-c3ccccn3)s2)c1	·	-0.2	·	·	·	·
COc1ccc(/C=C/C(=O)c2c(O)cc(C)oc2=O)c(OC)c1	·	0.04	-0.53	0	2	i
